The subject of assay [1] is Hepatitis C virus. Description: Antiviral activity against cyclosporine A/NIM811-resistant HCV subtype 1b Con1 infected in human HuH7 cells assessed as reduction in viral RNA level after 48 hrs by qRT-PCR analysis relative to control. The format is functional, Hepacivirus hominis, Huh-7. A digest of the protocol: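 Clone A replicon cells were resistance-selected by 8-week passage with increasing CsA up to 5 μM, then 5 μM NIM811 for 5 more weeks, with 250 μg/ml G418. Control cells were passaged in 0.2% DMSO for the same period. Both were seeded at 10,000/well and treated 48 h with serial dilutions in 2% FBS/0.5% DMSO. HCV RNA was measured by qRT-PCR, normalized to total RNA. EC50 expressed as fold over DMSO control.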

For assay [2], the system named is Hepatitis C virus. Description: Antiviral activity against HCV subtype 1b Con1 infected in human HuH7 cells assessed as reduction in viral RNA level after 48 hrs by qRT-PCR analysis. The format is functional, organism-based, Hepacivirus hominis. The settings on record: Con1, Huh-7, 48 h. The method, boiled down: (§1)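 Con1 genotype 1b subgenomic replicon Huh7 cells (clone A or derived lines) were seeded at 10,000/well overnight without G418. They were treated 48 h with serially diluted compound in 2% FBS and 0.5% DMSO. HCV RNA was measured by TaqMan qRT-PCR and normalized to total RNA. Six replicates per point; EC50 is the concentration giving 50% reduction in HCV RNA.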
Background: Real-time PCR tracks product formation cycle by cycle.

Assay [3] deals with Hepatitis C virus. Description: Antiviral activity against HCV subtype 1b Con1 harboring NIM-resistant NS5A gene infected in human HuH7 cells assessed as reduction in viral RNA level after 48 hrs by qRT-PCR analysis. As to conditions: Con1, Huh-7, 48 h.
For assay [4], the system named is Hepatitis C virus. Description: Antiviral activity against HCV subtype 1b Con1 harboring wild type protease infected in human HuH7 cells assessed as reduction in viral RNA level after 48 hrs by qRT-PCR analysis. The format is functional, organism-based, Hepacivirus hominis. As to conditions: Con1, Huh-7, 48 h. The method, boiled down: as §1
Assay [5] concerns Hepatitis C virus. Description: Antiviral activity against wild type HCV subtype 1b Con1 infected in human HuH7 cells assessed as reduction in viral RNA level after 48 hrs by qRT-PCR analysis. The format is functional, organism-based, Hepacivirus hominis. The settings on record: Con1, Huh-7, 48 h. The method, boiled down:
as §1

Assay [6] has as its system Hepatitis C virus. Description: Antiviral activity against HCV subtype 1b Con1 infected in human HuH7 cells assessed as reduction in viral RNA level after 48 hrs by qRT-PCR analysis relative to control. The format is functional, Hepacivirus hominis, Huh-7. A digest of the protocol: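 Subgenomic genotype 1b Con1 replicon cells (clone A and derived lines) seeded 10,000/well overnight without G418, then treated 48 h with serially diluted compound in 2% FBS, 0.5% DMSO. HCV RNA quantified by TaqMan qRT-PCR, normalized to total RNA; six replicates per point. Percent inhibition versus control cells; EC50 is the concentration reducing HCV RNA by 50%.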

Assay [7] has as its system Hepatitis C virus. Description: Antiviral activity against HCV subtype 1b Con1 infected in cyclosporine A/NIM-resistant human HuH7 cells assessed as reduction in viral RNA level after 48 hrs by qRT-PCR analysis. The settings on record: Con1, Huh-7, 48 h. The assay is classed as functional, organism-based, Hepacivirus hominis. A digest of the protocol: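 CsA/NIM-resistant cells were cured of replicon: G418 removed, then 1 μM BILN2061 for 2 weeks and 5 μM for 2 more. Wild-type pCon1 replicon RNA was electroporated back in and cells selected in 250 μg/ml G418 for at least 2 weeks. Pooled colonies were treated 48 h with compound; EC50 came from qRT-PCR HCV RNA normalized to total RNA.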

Assay [8] concerns Hepatitis C virus. Description: Antiviral activity against cyclosporine A/NIM-resistant HCV subtype 1b Con1 infected in human HuH7 cells assessed as reduction in viral RNA level after 48 hrs by qRT-PCR analysis. As to conditions: Con1, Huh-7, 48 h.
Assay [9] deals with Hepatitis C virus. Description: Antiviral activity against cyclosporine A/NIM811-resistant HCV subtype 1b Con1 infected in human HuH7 cells assessed as reduction in viral RNA level after 48 hrs by qRT-PCR analysis. The assay is classed as functional, organism-based, Hepacivirus hominis. The settings on record: Con1, Huh-7, 48 h. The method, boiled down: as §1
Assay [10] concerns Hepatitis C virus. Description: Antiviral activity against HCV subtype 1b Con1 harboring NS5A and NS5B C575G mutant […] infected in human HuH7 cells assessed as reduction in viral RNA level after 48 hrs by qRT-PCR analysis. The format is functional, organism-based, Hepacivirus hominis. As to conditions: Con1, Huh-7, 48 h.
Assay [11] has as its system Hepatitis C virus. Description: Antiviral activity against cyclosporine A-resistant HCV subtype 1b Con1 infected in human HuH7 cells assessed as reduction in viral RNA level after 48 hrs by qRT-PCR analysis. As to conditions: Con1, Huh-7, 48 h.
Assay [12] has as its system Hepatitis C virus. Description: Antiviral activity against HCV subtype 1b Con1 infected in human HuH7 cells assessed as reduction in viral RNA level after 48 hrs by MTS assay. As to conditions: Con1, Huh-7, 48 h.

pEC50: −log10 of the molar value.

Results on three compounds are retold here after ChEMBL document CHEMBL1255435, “Mechanism of resistance of hepatitis C virus replicons to structurally distinct cyclophilin inhibitors” (Antimicrob Agents Chemother, 2010).

Take `C/C=C/C[C@@H](C)[C@@H](O)[C@H]1C(=O)N[C@@H](CC)C(=O)N(C)CC(=O)N(C)[C@@H]([C@@H](C)CC)C(=O)NC(C(C)C)C(=O)N(C)[C@@H](CC(C)C)C(=O)N[C@@H](C)C(=O)N[C@H](C)C(=O)N(C)C(CC(C)C)C(=O)N(C)[C@@H](CC(C)C)C(=O)N(C)[C@@H](C(C)C)C(=O)N1C` (single isomer, unassigned) [NIM811]: the “fold change (FC)” value in the assay with Hepatitis C virus [1] stood at 17.9; in the assay with Hepatitis C virus [6], 1. Besides, the pEC50 was 7.08 in the assay with Hepatitis C virus [2]; 6.03 in the assay on Hepatitis C virus [3]; 6.64 in the assay on Hepatitis C virus [4]; 6.92 in the assay on Hepatitis C virus [5]; 6.77 with Hepatitis C virus [7]; 5.46 with Hepatitis C virus [8]. The results for the pEC50 with Hepatitis C virus [9], in the assay with Hepatitis C virus [10] and in the assay on Hepatitis C virus [11] were 5.82, 5.94 and 6.08, respectively.
Regarding `COc1ccc2c(O[C@@H]3C[C@H]4C(=O)N[C@]5(C(=O)O)C[C@H]5/C=C\CCCCC[C@H](NC(=O)OC5CCCC5)C(=O)N4C3)cc(-c3csc(NC(C)C)n3)nc2c1` [CILUPREVIR], the pEC50 in the assay on Hepatitis C virus [2] was 8.85.
For the compound `C/C=C/C[C@@H](C)[C@@H](O)[C@H]1C(=O)N[C@@H](CC)C(=O)N(C)CC(=O)N(C)[C@@H](CC(C)C)C(=O)N[C@@H](C(C)C)C(=O)N(C)[C@@H](CC(C)C)C(=O)N[C@@H](C)C(=O)N[C@H](C)C(=O)N(C)[C@@H](CC(C)C)C(=O)N(C)[C@@H](CC(C)C)C(=O)N(C)[C@@H](C(C)C)C(=O)N1C` [CYCLOSPORINE], the pEC50 is 6.68 in the assay with Hepatitis C virus [12], below 5.00 with Hepatitis C virus [8] and 5.47 in the assay with Hepatitis C virus [11].

As a reminder, the pEC50 is the EC50 on a negative log10 scale, so that one unit is a factor of ten.
